M5 ag = agonists of human muscarinic M5 receptor (CHRM5). P08912. CHO-K1 hM5 cells, Fluo-8 calcium fluorescence; 0% DMSO wells, 100% maximal acetylcholine response. activation, % at 3 µM. 0.19% of 360,000 active. AID 624037;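 active means activation above the run's mean over test compounds plus 3 SD, cut at about 23% in these data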;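 further: signal is peak over basal fluorescence ratio across the kinetic read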
Target sequence (P08912 whole entry, looked up): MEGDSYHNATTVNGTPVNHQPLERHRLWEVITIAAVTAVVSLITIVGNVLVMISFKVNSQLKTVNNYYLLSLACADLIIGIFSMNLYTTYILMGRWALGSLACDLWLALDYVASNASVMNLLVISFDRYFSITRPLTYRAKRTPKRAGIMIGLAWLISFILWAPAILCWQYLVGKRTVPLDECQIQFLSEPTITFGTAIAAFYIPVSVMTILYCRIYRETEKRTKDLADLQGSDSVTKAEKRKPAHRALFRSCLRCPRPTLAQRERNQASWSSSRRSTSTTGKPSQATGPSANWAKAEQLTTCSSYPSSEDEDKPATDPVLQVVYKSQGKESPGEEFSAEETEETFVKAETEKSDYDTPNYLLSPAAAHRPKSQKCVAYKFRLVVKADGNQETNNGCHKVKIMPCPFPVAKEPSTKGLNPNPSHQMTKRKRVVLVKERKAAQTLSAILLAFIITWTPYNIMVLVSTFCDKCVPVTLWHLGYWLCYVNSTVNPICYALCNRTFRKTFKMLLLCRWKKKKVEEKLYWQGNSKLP
CHRM5 antagonist = antagonists of human muscarinic M5 receptor (CHRM5). 0.59% of 360,000 active. inhibition, % at 3 µM. P08912. AID 624040. CHO-hM5 cells, Fluo-8 calcium fluorescence, ACh EC80;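 active means inhibition above a per-plate cutoff, the mean of that plate's test compounds plus 3 SD, cut at about 27% in these data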;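 further: 0% = acetylcholine EC80 with DMSO and 100% = DMSO without agonist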
M1 ag = activates human CHRM1 receptor. activation, % at 3 µM. P11229. 0.33% of 360,000 active. CHO-K1 hM1, Fluo-8 calcium fluorescence, agonist mode; 0% DMSO, 100% acetylcholine EC100. AID 588814;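 active means activation above the run's mean compound activation plus 3 SD, cut at about 16% in these data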;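 further: peak over basal fluorescence ratio within a 140 s kinetic read after compound addition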
CHRM1 PAM = positive allosteric modulators of human M1 muscarinic receptor | 0.088% of 360,000 active | P11229 | activation, % at 3 µM | CHO-K1 hM1, Fluo-8 calcium fluorescence, ACh EC20; 0% = ACh EC20, 100% = maximal ACh; in the data active means activation above about 19%, passing the limit was not always enough
M1 antag = blocks human M1 muscarinic receptor. P11229. CHO-K1 hM1, Fluo-8 calcium fluorescence, ACh EC80 antagonist. inhibition, % at 3 µM. AID 588852. 1.3% of 360,000 active;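 active means percent inhibition above its own plate's cutoff, namely the mean of that plate's compound wells plus 3 SD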;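 further: peak over basal fluorescence ratio during 140 s after agonist addition; 0% = ACh EC80 plus DMSO and 100% = DMSO alone without agonist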
CHRM5 PAM = CHRM5 positive allosteric modulation; P08912; CHO-K1 hM5, Fluo-8 calcium, ACh EC20 PAM; 0% = ACh EC20, 100% = ACh EC100; activation, % at 3 µM; 0.3% of 360,000 active; AID 624038;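 active means activation above the run cutoff, the mean activation of all test compounds plus 3 SD, cut at about 18% in these data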
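Probe or stimulus: acetylcholine, EC20 level; Assay system: human M5 receptor in CHO-K1 cells; Schedule: compound preincubation 140 s before EC20 acetylcholine addition; Technique: intracellular calcium via Fluo-8 fluorescence; Dosing: single-point, 3 µM nominal; Read-out basis: percent activation from peak-over-basal fluorescence ratio, scaled EC20-to-EC100 acetylcholine; Repeats: one well per compound, no replicates.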
Active calls of the source: *. Compounds with a hit are over-represented: about 2% of the library has one in this group of screens.

SMILES	M5 ag	CHRM5 antagonist	M1 ag	CHRM1 PAM	M1 antag	CHRM5 PAM
Cc1cc(/C=C\c2ccc3cc(N(C)C)ccc3[n+]2C)c(C)n1-c1ccccc1	10	40*	26*	-28	90*	-17
O=C(Nc1cccc(Cl)c1)Nc1csc([N+](=O)[O-])c1	2	28*	6	0	26	-26
O=C(NCc1ccccn1)c1ccc(OC2CCN(Cc3ccc(F)cc3F)CC2)cc1	-4	-4	-4	-17	23	6
Fc1ccc(-c2cn(-c3ccccc3)c3[n+]2CCS3)cc1	-10	-2	-7	-12	11	7
O=c1c2cnn(-c3ccccc3)c2ncn1Cc1cccnc1	4	-1	1	7	-2	0
CCCc1nnc(NC(=O)Cn2c(=O)oc3ccccc32)s1	5	6	2	6	-2	6
CC(C)Nc1ccc(Nc2ccnc3cc4ccccc4cc23)cc1	-17	-6	-7	-4	-9	4
Cc1cccc(S(=O)(=O)NC(=O)C2(C)CCN2C(=O)Cc2cc(F)ccc2F)c1 (stereo not given)	1	4	-10	13	102*	-3
O=C(Nc1ccc(Cl)c(Cl)c1)Nc1ccccc1O	3	42*	2	-7	19	-25
O=C(Nc1ccc(N2CCN(c3ccc(C(F)(F)F)cn3)CC2)nc1)c1cccs1	0	9	0	0	-1	-3
Cc1ccc2c(c1)nnn2C1CCN(S(=O)(=O)c2ccc(C(=O)O)cc2)CC1	-1	6	-4	3	5	-9
CCN(CC)C(=O)C(c1ccccc1)S(=O)(=O)N1CCOCC1 (stereo not given)	2	4	4	6	-22	2
Cc1ccc(CN2CCC[C@]3(N[C@H](c4ccccc4)[C@@H]4C(=O)N(C)C(=O)[C@@H]43)C2=O)cc1	-2	-8	-2	13	-24	5
NC(=O)CC1(c2ccccc2)CCCCC1	1	-4	-3	3	-7	-1
C1=C(CCNc2ncnc3c2[nH]c2ccccc23)CCCC1	8	32*	-4	-13	22	-14
CCOC(=O)c1c(N/C=C(\C#N)c2nc(-c3ccc(OC(C)=O)cc3)cs2)sc2c1CCC2	4	-12	0	18	-29	23*
O=C(Nc1cccc2cccnc12)c1csc(COCCO)n1	-1	0	-3	7	-13	-2
CCN1CCC2(CC1)N=C(c1ccc(F)cc1)C(=S)N2	-18	16	-8	-22	39*	-23
NC(=O)C1(N2CCCCC2)CCN(C(=S)Nc2ccc(F)c(Cl)c2)CC1	-2	8	-3	8	-7	1
O=S1(=O)CCS(=O)(=O)C1c1ccccc1	8	-8	-1	19	-13	20*
CCN1CCN(CCNC(=O)c2ccc(/C=C3\Sc4ccccc4N(Cc4ccccc4F)C3=O)cc2)CC1	-14	18	-1	-23	47*	-32
COC(/C(=N/O)c1ccc(Cl)cc1)c1ccccc1 (stereo not given)	-5	29*	-6	-20	47*	-20
COc1ccccc1CNc1ncc(-c2ccc(F)cc2)n1C	-7	-1	-11	-26	45*	0
COc1cc(C(=O)Nc2ccc3c(c2)N(C(=O)CCN(C)C)c2ccccc2CC3)cc(OC)c1OC	-9	16	-14	-33	27*	-21
Cc1ccc(C2N(c3ccccc3)C(=S)N3CCCN23)cc1 (stereo not given)	-13	10	-7	-25	85*	-29
CN(C)S(=O)(=O)c1cccc(C(=O)NCC(=O)NC2CCN(Cc3ccccc3)CC2)c1	-5	16	-13	-16	34*	-3
CCC[C@@H](CN1CCC[C@H]1CN1C(N)=NC[C@H]1CC(C)C)N1C[C@@H]([C@H](C)CC)N(CCCC2CCCC2)C1=N	-3	-5	-12	-31	59*	-1

Screening results: PubChem BioAssay, The Scripps Research Institute Molecular Screening Center
